Test system: HEK-293T
Test: Multiplex assay against HEK293T;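 as to Population Tubulin-Different-Phenotype (%): share of the cells with healthy nuclei that show this phenotype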
Assay type: toxicity, cell-based
Conditions: human
Outline: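 Cells stained live at seeding with Hoechst33342, BioTracker Green Microtubule Cytoskeleton Dye, MitoTracker Red and Annexin V Alexa Fluor 680 were imaged on a CQ1 microscope at 37°C and 5% CO2 after compound addition. Their classification by CellPathfinder machine-learning gating ran from Hoechst high-intensity objects versus normal cells, to healthy, pyknosed or fragmented nuclei among normal cells, to mitotic or apoptotic among pyknosed cells. Tubulin, mitochondrial-mass and membrane-permeability phenotypes are per cents of healthy-nucleus cells.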

[1] = 12 h, 1 µM, compound concentration 1 uM, replicate 1
[2] = 12 h, 1 µM, compound concentration 1 uM, replicate 2
[3] = 12 h, 10 µM, compound concentration 10 uM, replicate 1
[4] = 12 h, 10 µM, compound concentration 10 uM, replicate 2
[5] = 24 h, 1 µM, compound concentration 1 uM, replicate 1
[6] = 24 h, 1 µM, compound concentration 1 uM, replicate 2
[7] = 24 h, 10 µM, compound concentration 10 uM, replicate 1
[8] = 24 h, 10 µM, compound concentration 10 uM, replicate 2

Structure (SMILES): CCN(CC)CCCCNc1ncc2cc(-c3cc(OC)cc(OC)c3)c(NC(=O)NC(C)(C)C)nc2n1 [PD-173074]
- Population Apoptotic (%) [1]: 8%
- Population Fragmented Nuclei (%) [1]: 79%
- Population Healthy Nuclei (%) [1]: 8%
- Population Hoechst High Intensity Objects (%) [1]: 69%
- Population Membrane Permeable-Phenotype (%) [1]: 15%
- Population Mitochondria Different-Phenotype (%) [1]: 31%
- Population Mitotic Cells (%) [1]: 91%
- Population Normal (%) [1]: 30%
- Population Pyknosed Nuclei (%) [1]: 11%
- Population Tubulin-Different-Phenotype (%) [1]: 42%
- Total Cell Count [1]: 685
- Population Apoptotic (%) [2]: 6%
- Population Fragmented Nuclei (%) [2]: 80%
- Population Healthy Nuclei (%) [2]: 1%
- Population Hoechst High Intensity Objects (%) [2]: 80%
- Population Membrane Permeable-Phenotype (%) [2]: 66%
- Population Mitochondria Different-Phenotype (%) [2]: 0%
- Population Mitotic Cells (%) [2]: 93%
- Population Normal (%) [2]: 19%
- Population Pyknosed Nuclei (%) [2]: 17%
- Population Tubulin-Different-Phenotype (%) [2]: 66%
- Total Cell Count [2]: 917
- Population Fragmented Nuclei (%) [3]: 29%
- Population Healthy Nuclei (%) [3]: 52%
- Population Hoechst High Intensity Objects (%) [3]: 48%
- Population Membrane Permeable-Phenotype (%) [3]: 26%
- Population Mitochondria Different-Phenotype (%) [3]: 6%
- Population Normal (%) [3]: 51%
- Population Pyknosed Nuclei (%) [3]: 17%
- Population Tubulin-Different-Phenotype (%) [3]: 33%
- Total Cell Count [3]: 693
- Population Apoptotic (%) [4]: 28%
- Population Fragmented Nuclei (%) [4]: 7%
- Population Healthy Nuclei (%) [4]: 85%
- Population Hoechst High Intensity Objects (%) [4]: 42%
- Population Membrane Permeable-Phenotype (%) [4]: 22%
- Population Mitochondria Different-Phenotype (%) [4]: 24%
- Population Mitotic Cells (%) [4]: 71%
- Population Normal (%) [4]: 57%
- Population Pyknosed Nuclei (%) [4]: 7%
- Population Tubulin-Different-Phenotype (%) [4]: 71%
- Total Cell Count [4]: 1213
- Population Apoptotic (%) [5]: 32%
- Population Fragmented Nuclei (%) [5]: 84%
- Population Healthy Nuclei (%) [5]: 6%
- Population Hoechst High Intensity Objects (%) [5]: 55%
- Population Membrane Permeable-Phenotype (%) [5]: 36%
- Population Mitochondria Different-Phenotype (%) [5]: 15%
- Population Mitotic Cells (%) [5]: 68%
- Population Normal (%) [5]: 44%
- Population Pyknosed Nuclei (%) [5]: 8%
- Population Tubulin-Different-Phenotype (%) [5]: 26%
- Total Cell Count [5]: 629
- Population Apoptotic (%) [6]: 0%
- Population Fragmented Nuclei (%) [6]: 91%
- Population Healthy Nuclei (%) [6]: 1%
- Population Hoechst High Intensity Objects (%) [6]: 60%
- Population Membrane Permeable-Phenotype (%) [6]: 0%
- Population Mitochondria Different-Phenotype (%) [6]: 20%
- Population Mitotic Cells (%) [6]: 100%
- Population Normal (%) [6]: 39%
- Population Pyknosed Nuclei (%) [6]: 6%
- Population Tubulin-Different-Phenotype (%) [6]: 60%
- Total Cell Count [6]: 891
- Population Apoptotic (%) [7]: 28%
- Population Fragmented Nuclei (%) [7]: 17%
- Population Healthy Nuclei (%) [7]: 71%
- Population Hoechst High Intensity Objects (%) [7]: 36%
- Population Membrane Permeable-Phenotype (%) [7]: 25%
- Population Mitochondria Different-Phenotype (%) [7]: 9%
- Population Mitotic Cells (%) [7]: 71%
- Population Normal (%) [7]: 63%
- Population Pyknosed Nuclei (%) [7]: 11%
- Population Tubulin-Different-Phenotype (%) [7]: 50%
- Total Cell Count [7]: 733
- Population Apoptotic (%) [8]: 15%
- Population Fragmented Nuclei (%) [8]: 16%
- Population Healthy Nuclei (%) [8]: 80%
- Population Hoechst High Intensity Objects (%) [8]: 27%
- Population Membrane Permeable-Phenotype (%) [8]: 20%
- Population Mitochondria Different-Phenotype (%) [8]: 6%
- Population Mitotic Cells (%) [8]: 85%
- Population Normal (%) [8]: 72%
- Population Pyknosed Nuclei (%) [8]: 2%
- Population Tubulin-Different-Phenotype (%) [8]: 58%
- Total Cell Count [8]: 1994
